In ChEMBL document CHEMBL1123327, “Ribose as the preferential target for the oxidized form of elliptinium acetate in ribonucleos(t)ides. Biological activities of the resulting adducts” (1986):
pIC50: −log10 of the molar value.

What follows are molecules tested on L1210 (assay: Cytotoxicity was determined in vitro in murine leukemia L1210 Cells). Settings: Mus musculus, read-out: ID50 (the source's name).
Assay type: functional
In short: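 Growth inhibition of murine leukemia L1210 cells cultured in vitro. Cells were exposed to the adducts for 48 h and then counted. ID50 is the drug concentration that cuts cell number by 50% relative to untreated control.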

Row | Compound | pIC50
1 | Cc1c2cc[n+](C)cc2c(C)c2c3c([nH]c12)C=CC(=O)[C@@]31O[C@@H]2[C@H](O1)[C@@H](CO)O[C@H]2n1cnc2c(O)nc(N)nc21 | 6.10
2 | Cc1c2cc[n+](C)cc2c(C)c2c3c([nH]c12)C=CC(=O)[C@@]31O[C@@H]2[C@H](O1)[C@@H](CO)O[C@H]2n1ccc(=O)[nH]c1=O | < 5.52
3 | Cc1c2cc[n+](C)cc2c(C)c2c3c([nH]c12)C=CC(=O)[C@@]31O[C@@H]2[C@H](O1)[C@@H](COP(=O)(O)O)O[C@H]2n1cnc2c(O)nc(N)nc21 | < 6.00
4 | Cc1c2cc[n+](C)cc2c(C)c2c3c([nH]c12)C=CC(=O)[C@@]31O[C@@H]2[C@H](O1)[C@@H](COP(=O)(O)O)O[C@H]2n1cnc2c(N)ncnc21 | < 6.10
5 | Cc1c2cc[n+](C)cc2c(C)c2c3c([nH]c12)C=CC(=O)[C@@]31O[C@@H]2[C@H](O1)[C@@H](CO)O[C@H]2n1cnc2c(N)ncnc21 | 6.10
6 | Cc1c2cc[n+](C)cc2c(C)c2c3c([nH]c12)C=CC(=O)[C@@]31O[C@@H]2[C@H](O1)[C@@H](COP(=O)(O)O)O[C@H]2n1ccc(=O)[nH]c1=O | 5.96
7 | Cc1c2cc[n+](C)cc2c(C)c2c3c([nH]c12)C=CC(=O)[C@@]31O[C@@H]2[C@H](O1)[C@@H](CO)O[C@H]2n1ncc(=O)[nH]c1=O | < 5.52
8 | Cc1c2cc[n+](C)cc2c(C)c2c3c([nH]c12)C=CC(=O)[C@@]31O[C@@H]2[C@H](O1)[C@@H](CO)O[C@H]2n1ccc(N)nc1=O | 5.52
9 | Cc1c2cc[n+](C)cc2c(C)c2c3c([nH]c12)C=CC(=O)[C@@]31O[C@@H]2[C@H](O1)[C@@H](COP(=O)(O)O)O[C@H]2n1ccc(N)nc1=O | 4.89
10 | O=c1cnn([C@@H]2O[C@H](CO)[C@@H](O)[C@H]2O)c(=O)[nH]1 [6-AZAURIDINE] | 6.24
11 | Cc1c2cc[n+](C)cc2c(C)c2c1[nH]c1ccc(O)cc12 [ELLIPTINIUM ACETATE] | 6.92
12 | Nc1nc2[nH]cnc2c(=S)[nH]1 [THIOGUANINE] | 7.15
13 | Nc1nc(=S)c2ncn([C@@H]3O[C@H](CO)[C@@H](O)[C@H]3O)c2[nH]1 [THIOGUANOSINE] | 7.00
